≈ marks a conversion by molar mass, not a printed value. Calls of active or inactive are those of the source. The calls are words filed in the database; no cut-off is given here.
What was measured:
Staphylococcus aureus = test: Antimicrobial activity against Staphylococcus aureus; type: functional, organism-based
[1] = system: Mycobacterium tuberculosis; test: Antitubercular activity against Mycobacterium tuberculosis H37Rv; type: functional
Summary of the method: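 Broth microdilution against M. tuberculosis H37Rv; MIC read by visual inspection of growth.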

Escherichia coli = test: Antimicrobial activity against Escherichia coli; type: functional, organism-based
Streptococcus pneumoniae = test: Antimicrobial activity against Streptococcus pneumoniae; type: functional, organism-based

With `CCOC(=O)C1=NOC(c2ccc(N3CCC(Oc4ccc(OC(F)(F)F)cc4)CC3)cc2)C1` (stereo not drawn) the Activity (Staphylococcus aureus) was “inactive”, the MIC [1] was 25 µg/mL (≈ 52.3 µM) and the Activity (Escherichia coli) was “inactive”. For the same compound, the Activity (Streptococcus pneumoniae) was “inactive”.
With `CCOC(=O)C1=NOC(c2ccc(N3CCOCC3)cc2)C1` (stereo not drawn) the Activity (Staphylococcus aureus) was “inactive”, the MIC [1] was over 200 µg/mL and the Activity (Escherichia coli) was “inactive”. For the same compound, the Activity (Streptococcus pneumoniae) was “inactive”.
`CCOC(=O)C1=NOC(c2ccc(-c3ccccc3)cc2)C1` (stereo not drawn) was tested, and the Activity (Staphylococcus aureus) was “inactive”, the MIC [1] was 100 µg/mL (≈ 339 µM) and the Activity (Escherichia coli) was “inactive”. For the same compound, the Activity (Streptococcus pneumoniae) was “inactive”.
`C=CCN1CCN(c2ccc(C3CC(C(=O)OCC)=NO3)cc2)CC1` (stereo not drawn) was tested, and the Activity (Staphylococcus aureus) was “inactive”, the MIC [1] was 6.25 µg/mL (≈ 18.2 µM) and the Activity (Escherichia coli) was “inactive”. The Activity (Streptococcus pneumoniae) was “inactive”.
With `CCOC(=O)C1=NOC(c2ccc(-c3ccc(C=O)cc3)cc2)C1` (stereo not drawn) the Activity (Staphylococcus aureus) was “inactive”, the MIC [1] was 6.25 µg/mL (≈ 19.3 µM) and the Activity (Escherichia coli) was “inactive”. The Activity (Streptococcus pneumoniae) was “inactive”.
For `CCOC(=O)C1=NOC(c2ccc(N3CCN(C(=O)OCC(C)C)CC3)cc2)C1` (stereo not drawn), the Activity (Staphylococcus aureus) was “inactive”, the MIC [1] was 0.8 µg/mL (≈ 1.98 µM) and the Activity (Escherichia coli) was “inactive”. For the same compound, the Activity (Streptococcus pneumoniae) was “inactive”.
`CCOC(=O)C1=NOC(c2ccc(-c3noc(-c4ccccc4)n3)cc2)C1` (stereo not drawn) was tested, and the Activity (Staphylococcus aureus) was “inactive”, the MIC [1] was 3.12 µg/mL (≈ 8.6 µM) and the Activity (Escherichia coli) was “inactive”. For the same compound, the Activity (Streptococcus pneumoniae) was “inactive”.
For `CC(=O)NCC1=NOC(c2ccc(N3CCN(Cc4ccccc4)CC3)cc2)C1` (stereo not drawn), the Activity (Staphylococcus aureus) was “inactive”, the MIC [1] was over 200 µg/mL and the Activity (Escherichia coli) was “inactive”. For the same compound, the Activity (Streptococcus pneumoniae) was “inactive”.
For `NNC(=O)C1=NOC(c2ccc(N3CCN(Cc4ccccc4)CC3)cc2)C1` (stereo not drawn), the Activity (Staphylococcus aureus) was “inactive”, the MIC [1] was 50 µg/mL (≈ 132 µM) and the Activity (Escherichia coli) was “inactive”. The Activity (Streptococcus pneumoniae) was “inactive”.
`C=CCOC(=O)N1CCN(c2ccc(C3CC(C(=O)OCC)=NO3)cc2)CC1` (stereo not drawn) was tested, and the Activity (Staphylococcus aureus) was “inactive”, the MIC [1] was 0.8 µg/mL (≈ 2.06 µM) and the Activity (Escherichia coli) was “inactive”. For the same compound, the Activity (Streptococcus pneumoniae) was “inactive”.
In the case of `OCC1=NOC(c2ccc(N3CCN(Cc4ccccc4)CC3)cc2)C1` (stereo not drawn), the Activity (Staphylococcus aureus) is reported as “inactive”, the MIC [1] is reported as 200 µg/mL (≈ 569 µM) and the Activity (Escherichia coli) is reported as “inactive”. The Activity (Streptococcus pneumoniae) was “inactive”.
With `NC(=O)C1=NOC(c2ccc(N3CCN(Cc4ccccc4)CC3)cc2)C1` (stereo not drawn) the Activity (Staphylococcus aureus) was “inactive”, the MIC [1] was 200 µg/mL (≈ 549 µM) and the Activity (Escherichia coli) was “inactive”. For the same compound, the Activity (Streptococcus pneumoniae) was “inactive”.
In the case of `CCCCCCNC(=O)N1CCN(c2ccc(C3CC(C(=O)OCC)=NO3)cc2)CC1` (stereo not drawn), the Activity (Staphylococcus aureus) is reported as “inactive”, the MIC [1] is reported as 0.4 µg/mL (≈ 0.929 µM) and the Activity (Escherichia coli) is reported as “inactive”. The Activity (Streptococcus pneumoniae) was “inactive”.
With `[N-]=[N+]=NCC1=NOC(c2ccc(N3CCN(Cc4ccccc4)CC3)cc2)C1` (stereo not drawn) the Activity (Staphylococcus aureus) was “inactive”, the MIC [1] was 50 µg/mL (≈ 133 µM) and the Activity (Escherichia coli) was “inactive”. The Activity (Streptococcus pneumoniae) was “inactive”.
In the case of `CCOC(=O)C1=NOC(c2ccc(N3CCN(C(=O)NCCc4ccccc4)CC3)cc2)C1` (stereo not drawn), the Activity (Staphylococcus aureus) is reported as “inactive”, the MIC [1] is reported as 0.8 µg/mL (≈ 1.78 µM) and the Activity (Escherichia coli) is reported as “inactive”. The Activity (Streptococcus pneumoniae) was “inactive”.
In the case of `[N-]=[N+]=NCC1=NOC(c2ccc(N3CCOCC3)cc2)C1` (stereo not drawn), the Activity (Staphylococcus aureus) is reported as “inactive”, the MIC [1] is reported as 200 µg/mL (≈ 696 µM) and the Activity (Escherichia coli) is reported as “inactive”. The Activity (Streptococcus pneumoniae) was “inactive”.
For `CCCNC(=O)C1=NOC(c2ccc(N3CCN(Cc4ccccc4)CC3)cc2)C1` (stereo not drawn), the Activity (Staphylococcus aureus) was “inactive”, the MIC [1] was 200 µg/mL (≈ 492 µM) and the Activity (Escherichia coli) was “inactive”. The Activity (Streptococcus pneumoniae) was “inactive”.
With `CCOC(=O)C1=NOC(c2ccc(N3CCNCC3)cc2)C1` (stereo not drawn) the Activity (Staphylococcus aureus) was “inactive”, the MIC [1] was 50 µg/mL (≈ 165 µM) and the Activity (Escherichia coli) was “inactive”. For the same compound, the Activity (Streptococcus pneumoniae) was “inactive”.
In the case of `CCOC(=O)C1=NOC(c2ccc(N3CCN(C(=O)Nc4ccccc4)CC3)cc2)C1` (stereo not drawn), the Activity (Staphylococcus aureus) is reported as “inactive”, the MIC [1] is reported as 6.25 µg/mL (≈ 14.8 µM) and the Activity (Escherichia coli) is reported as “inactive”. For the same compound, the Activity (Streptococcus pneumoniae) was “inactive”.
`Cc1nnc(C2=NOC(c3ccc(N4CCN(Cc5ccccc5)CC4)cc3)C2)o1` (stereo not drawn) was tested, and the Activity (Staphylococcus aureus) was “inactive”, the MIC [1] was 200 µg/mL (≈ 496 µM) and the Activity (Escherichia coli) was “inactive”. The Activity (Streptococcus pneumoniae) was “inactive”.
With `CCOC(=O)C1=NOC(c2ccc(N3CCCCC3)cc2)C1` (stereo not drawn) the Activity (Staphylococcus aureus) was “inactive”, the MIC [1] was 6.25 µg/mL (≈ 20.7 µM) and the Activity (Escherichia coli) was “inactive”. For the same compound, the Activity (Streptococcus pneumoniae) was “inactive”.
Work on `O=C([O-])C1=NOC(c2ccc(N3CCN(Cc4ccccc4)CC3)cc2)C1.[Li+]` (stereo not drawn) yielded an MIC [1] of 100 µg/mL.
With `NCC1=NOC(c2ccc(N3CCN(Cc4ccccc4)CC3)cc2)C1` (stereo not drawn) the Activity (Staphylococcus aureus) was “inactive”, the MIC [1] was 200 µg/mL (≈ 571 µM) and the Activity (Escherichia coli) was “inactive”. For the same compound, the Activity (Streptococcus pneumoniae) was “inactive”.
With `CCOC(=O)C1=NOC(c2ccc(N3CCN(C(=O)OC)CC3)cc2)C1` (stereo not drawn) the Activity (Staphylococcus aureus) was “inactive”, the MIC [1] was 1.56 µg/mL (≈ 4.32 µM) and the Activity (Escherichia coli) was “inactive”. The Activity (Streptococcus pneumoniae) was “inactive”.
For `CC(=O)NCC1=NOC(c2ccc(N3CCOCC3)cc2)C1` (stereo not drawn), the Activity (Staphylococcus aureus) was “inactive”, the MIC [1] was over 200 µg/mL and the Activity (Escherichia coli) was “inactive”. The Activity (Streptococcus pneumoniae) was “inactive”.
In the case of `CCCCCCNC(=O)N1CCN(c2ccc(C3CC(C(=O)O)=NO3)cc2)CC1` (stereo not drawn), the Activity (Staphylococcus aureus) is reported as “inactive”, the MIC [1] is reported as over 200 µg/mL and the Activity (Escherichia coli) is reported as “inactive”. For the same compound, the Activity (Streptococcus pneumoniae) was “inactive”.
In the case of `OCC1=NOC(c2ccc(N3CCOCC3)cc2)C1` (stereo not drawn), the Activity (Staphylococcus aureus) is reported as “inactive”, the MIC [1] is reported as over 200 µg/mL and the Activity (Escherichia coli) is reported as “inactive”. The Activity (Streptococcus pneumoniae) was “inactive”.
For `NCC1=NOC(c2ccc(N3CCOCC3)cc2)C1` (stereo not drawn), the Activity (Staphylococcus aureus) was “inactive”, the MIC [1] was over 200 µg/mL and the Activity (Escherichia coli) was “inactive”. The Activity (Streptococcus pneumoniae) was “inactive”.
With `CC(C)COC(=O)N1CCN(c2ccc(C3CC(C(=O)O)=NO3)cc2)CC1` (stereo not drawn) the Activity (Staphylococcus aureus) was “inactive”, the MIC [1] was over 200 µg/mL and the Activity (Escherichia coli) was “inactive”. The Activity (Streptococcus pneumoniae) was “inactive”.
With `CCCCOC(=O)N1CCN(c2ccc(C3CC(C(=O)O)=NO3)cc2)CC1` (stereo not drawn) the Activity (Staphylococcus aureus) was “inactive”, the MIC [1] was over 200 µg/mL and the Activity (Escherichia coli) was “inactive”. For the same compound, the Activity (Streptococcus pneumoniae) was “inactive”.
`CCCCOC(=O)N1CCN(c2ccc(C3CC(C(=O)OCC)=NO3)cc2)CC1` (stereo not drawn) was tested, and the Activity (Staphylococcus aureus) was “inactive”, the MIC [1] was 0.8 µg/mL (≈ 1.98 µM) and the Activity (Escherichia coli) was “inactive”. For the same compound, the Activity (Streptococcus pneumoniae) was “inactive”.
In the case of `CCOC(=O)C1=NOC(c2ccc(N3CCN(C(=O)OCC)CC3)cc2)C1` (stereo not drawn), the Activity (Staphylococcus aureus) is reported as “inactive”, the MIC [1] is reported as 1.56 µg/mL (≈ 4.16 µM) and the Activity (Escherichia coli) is reported as “inactive”. For the same compound, the Activity (Streptococcus pneumoniae) was “inactive”.
`CCOC(=O)C1=NOC(c2ccc(-c3ncon3)cc2)C1` (stereo not drawn) was tested, and the Activity (Staphylococcus aureus) was “inactive”, the MIC [1] was 50 µg/mL (≈ 174 µM) and the Activity (Escherichia coli) was “inactive”. The Activity (Streptococcus pneumoniae) was “inactive”.
In the case of `CCOC(=O)C1=NOC(c2ccc(N3CCN(CC4CC4)CC3)cc2)C1` (stereo not drawn), the Activity (Staphylococcus aureus) is reported as “inactive”, the MIC [1] is reported as 12.5 µg/mL (≈ 35 µM) and the Activity (Escherichia coli) is reported as “inactive”. For the same compound, the Activity (Streptococcus pneumoniae) was “inactive”.
With `O=C(O)C1=NOC(c2ccc(N3CCN(Cc4ccccc4)CC3)cc2)C1` (stereo not drawn) [listing 1 of 2 here] the MIC [1] was over 200 µg/mL.
`CCCNC(=O)N1CCN(c2ccc(C3CC(C(=O)OCC)=NO3)cc2)CC1` (stereo not drawn) was tested, and the Activity (Staphylococcus aureus) was “inactive”, the MIC [1] was 25 µg/mL (≈ 64.4 µM) and the Activity (Escherichia coli) was “inactive”. The Activity (Streptococcus pneumoniae) was “inactive”.
For `CCOC(=O)C1=NOC(c2ccc(N3CCN(C(=O)NC(C)C)CC3)cc2)C1` (stereo not drawn), the Activity (Staphylococcus aureus) was “inactive”, the MIC [1] was 12.5 µg/mL (≈ 32.2 µM) and the Activity (Escherichia coli) was “inactive”. For the same compound, the Activity (Streptococcus pneumoniae) was “inactive”.
`CCOC(=O)C1=NOC(c2ccc(N3CCN(Cc4ccccc4)CC3)cc2)C1` (stereo not drawn) was tested, and the Activity (Staphylococcus aureus) was “inactive”, the MIC [1] was 1.56 µg/mL (≈ 3.96 µM) and the Activity (Escherichia coli) was “inactive”. For the same compound, the Activity (Streptococcus pneumoniae) was “inactive”.
For `CCOC(=O)C1=NOC(c2ccc(N3CCN(C(=O)OC(C)(C)C)CC3)cc2)C1` (stereo not drawn), the Activity (Staphylococcus aureus) was “inactive”, the MIC [1] was 0.8 µg/mL (≈ 1.98 µM) and the Activity (Escherichia coli) was “inactive”. For the same compound, the Activity (Streptococcus pneumoniae) was “inactive”.
With `CCOC(=O)C1=NOC(c2ccc(N3CCN(Cc4ccc([N+](=O)[O-])cc4)CC3)cc2)C1` (stereo not drawn) the Activity (Staphylococcus aureus) was “inactive”, the MIC [1] was 0.8 µg/mL (≈ 1.82 µM) and the Activity (Escherichia coli) was “inactive”. The Activity (Streptococcus pneumoniae) was “inactive”.
With `CCOC(=O)C1=NOC(c2ccc(-c3ccco3)cc2)C1` (stereo not drawn) the Activity (Staphylococcus aureus) was “inactive”, the MIC [1] was 3.25 µg/mL (≈ 11.4 µM) and the Activity (Escherichia coli) was “inactive”. The Activity (Streptococcus pneumoniae) was “inactive”.
`CCOC(=O)C1=NOC(c2ccc(-c3ccc(OC)c(F)c3)cc2)C1` (stereo not drawn) was tested, and the Activity (Staphylococcus aureus) was “inactive”, the MIC [1] was 3.12 µg/mL (≈ 9.1 µM) and the Activity (Escherichia coli) was “inactive”. The Activity (Streptococcus pneumoniae) was “inactive”.
`O=C(O)C1=NOC(c2ccc(N3CCN(C(=O)NCCc4ccccc4)CC3)cc2)C1` (stereo not drawn) was tested, and the Activity (Staphylococcus aureus) was “inactive”, the MIC [1] was over 200 µg/mL and the Activity (Escherichia coli) was “inactive”. For the same compound, the Activity (Streptococcus pneumoniae) was “inactive”.
In the case of `O=C(O)C1=NOC(c2ccc(N3CCN(Cc4ccccc4)CC3)cc2)C1` (stereo not drawn) [listing 2 of 2 here], the Activity (Staphylococcus aureus) is reported as “inactive”, the Activity (Escherichia coli) is reported as “inactive” and the Activity (Streptococcus pneumoniae) is reported as “inactive”.
With `COC(=O)C1=NOC(c2ccc(N3CCN(Cc4ccccc4)CC3)cc2)C1` (stereo not drawn) the Activity (Staphylococcus aureus) was “inactive”, the MIC [1] was 1.56 µg/mL (≈ 4.11 µM) and the Activity (Escherichia coli) was “inactive”. The Activity (Streptococcus pneumoniae) was “inactive”.

From ChEMBL document CHEMBL1153861, “Synthesis, optimization and structure-activity relationships of 3,5-disubstituted isoxazolines as new anti-tuberculosis agents” (2009)
